Reference: ChEMBL document CHEMBL5532717, “Facile Halogenation of Antimicrobial Peptides As Demonstrated by Producing Bromotryptophan-Labeled Nisin Variants with Enhanced Antimicrobial Activity” (2024)
≈ marks a conversion by molar mass, not a printed value. Calls of active or inactive are those of the source. The calls are words filed in the database; no cut-off is given here.

How the values were obtained:
[1] = test system: Enterococcus faecalis; assay: Antibacterial activity against vancomycin-reistant Enterococcus faecalis LMG16216 assessed as reduction in bacterial growth by broth microdilution method; assay type: functional
In short: (§1)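 Broth microdilution MIC: inoculum adjusted to approximately 5 × 10^5 CFU/mL. Plates incubated overnight at 37 °C, or at 30 °C for L. lactis. MIC taken as the lowest concentration with no visible growth.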

[2] = test system: Bacillus cereus; assay: Bactericidal activity against Bacillus cereus CH-85 at 15 microg/ml measured for 3 hrs by time-kill assay; assay type: functional, organism-based; settings: dose 15.0 µg/ml
In short: (§2)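 B. cereus CH-85 overnight culture diluted 50-fold in LB and grown at 37 °C with aeration to OD600 0.5, then adjusted to 5 × 10^5 cells/mL. Cells exposed to peptide at several concentrations in tubes at 37 °C, 180 rpm; untreated cells as negative control. Aliquots taken at time points, 10-fold serially diluted and plated on LB agar, incubated overnight at 37 °C, CFU/mL counted; triplicate.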

[3] = test system: Bacillus cereus; assay: Antibacterial activity against Bacillus cereus CH-85 assessed as reduction in bacterial growth by broth microdilution method; assay type: functional; in short: as §1
[4] = test system: Enterococcus faecium; assay: Antibacterial activity against vancomycin-resistant Enterococcus faecium LMG16003 assessed as reduction in bacterial growth by broth microdilution method; assay type: functional
In short: (§3)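 Broth microdilution per standard guidelines; inoculum about 5 × 10^5 CFU/mL. Incubated overnight at 37 °C. MIC taken as lowest concentration with no visible growth.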

[5] = test system: Staphylococcus aureus; assay: Antibacterial activity against Staphylococcus aureus LMG10147 assessed as reduction in bacterial growth by broth microdilution method; assay type: functional; in short: as §1
[6] = test system: Bacillus cereus; assay: Bactericidal activity against Bacillus cereus CH-85 incubated overnight in presence of lipid II by spot-on-lawn assay; assay type: functional, organism-based
In short: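 B. cereus CH-85 lawn: 0.1% (v/v) overnight-culture inoculum mixed into 1.5% (w/v) LB agar at 45 °C and poured. 5 μL of peptide spotted and dried. Purified lipid II (2 μL) then spotted at the edge of the inhibition halo. Plate incubated overnight at 37 °C and read for lipid II binding.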

[7] = test system: Bacillus cereus; assay: Bactericidal activity against Bacillus cereus CH-85 assessed as bacterial cell killing at 15 microg/ml measured for 3 hrs by time-kill assay; assay type: functional; settings: dose 15.0 µg/ml; in short: as §2
[8] = test system: Lactococcus lactis; assay: Antibacterial activity against Lactococcus lactis MG1363 assessed as reduction in bacterial growth by broth microdilution method; assay type: functional; in short: as §1
[9] = test system: Staphylococcus aureus; assay: Antibacterial activity against methicillin-resistant Staphylococcus aureus LMG15975 assessed as reduction in bacterial growth by broth microdilution method; assay type: functional; in short: as §3

N[C@@H](Cc1c[nH]c2ccc(Br)cc12)C(=O)O
MIC [1]: 12.5 µg/mL (≈ 44.2 µM) | Activity [2]: Active | MIC [3]: 3.13 µg/mL (≈ 11.1 µM) | MIC [4]: 3.13 µg/mL (≈ 11.1 µM) | MIC [5]: 6.25 µg/mL (≈ 22.1 µM) | Activity [6]: inactive | Activity [7]: Active | MIC [8]: 0.04 µg/mL (≈ 0.141 µM) | MIC [9]: 3.13 µg/mL (≈ 11.1 µM)

N[C@@H](Cc1c[nH]c2ccc(O)cc12)C(=O)O [OXITRIPTAN]
MIC [1]: 12.5 µg/mL (≈ 56.8 µM) | MIC [3]: 6.25 µg/mL (≈ 28.4 µM) | MIC [4]: 6.25 µg/mL (≈ 28.4 µM) | MIC [5]: 12.5 µg/mL (≈ 56.8 µM) | MIC [8]: 0.08 µg/mL (≈ 0.363 µM) | MIC [9]: > 12.5 µg/mL

CCCCCCCCCC(=O)N[C@@H](Cc1c[nH]c2ccccc12)C(=O)N[C@H](CC(N)=O)C(=O)N[C@@H](CC(=O)O)C(=O)N[C@@H]1C(=O)NCC(=O)N[C@@H](CCCN)C(=O)N[C@@H](CC(=O)O)C(=O)N[C@H](C)C(=O)N[C@@H](CC(=O)O)C(=O)NCC(=O)N[C@H](CO)C(=O)N[C@@H]([C@H](C)CC(=O)O)C(=O)N[C@@H](CC(=O)c2ccccc2N)C(=O)O[C@@H]1C
Activity [6]: Active

N[C@@H](Cc1c[nH]c2ccccc12)C(=O)O [TRYPTOPHAN]
MIC [1]: 12.5 µg/mL (≈ 61.2 µM) | MIC [3]: 6.25 µg/mL (≈ 30.6 µM) | MIC [4]: 3.13 µg/mL (≈ 15.3 µM) | MIC [5]: 6.25 µg/mL (≈ 30.6 µM) | MIC [8]: 0.04 µg/mL (≈ 0.196 µM) | MIC [9]: 6.25 µg/mL (≈ 30.6 µM)

N[C@@H](Cc1c[nH]c2cc(Br)ccc12)C(=O)O
MIC [1]: 25 µg/mL (≈ 88.3 µM) | MIC [3]: 6.25 µg/mL (≈ 22.1 µM) | MIC [4]: 3.13 µg/mL (≈ 11.1 µM) | MIC [5]: 12.5 µg/mL (≈ 44.2 µM) | MIC [8]: 0.08 µg/mL (≈ 0.283 µM) | MIC [9]: 6.25 µg/mL (≈ 22.1 µM)
